Laboratory results published in ChEMBL document CHEMBL1125894, “Dual-action cephalosporins: cephalosporin 3'-quaternary ammonium quinolones” (1991).
Values after ≈ are worked out from the molar mass of the structure shown.

Columns and labels:
Streptococcus pneumoniae = experiment: In vitro antibacterial activity against Streptococcus pneumoniae 6301; format: functional
Procedure, shortened: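 Broth macrodilution with serial 2-fold dilutions in cation-supplemented Mueller-Hinton broth containing 10% goat serum. The value is reported as the MIC.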

[1] = target: T1, Penicillin-binding protein 1B (Escherichia coli K-12) (UniProt P02919); experiment: Concentration required for 90% inhibition against 90 kDa penicillin-binding protein 1b binding using [14C]-Pen G as the radioligand.
T1 sequence (whole entry): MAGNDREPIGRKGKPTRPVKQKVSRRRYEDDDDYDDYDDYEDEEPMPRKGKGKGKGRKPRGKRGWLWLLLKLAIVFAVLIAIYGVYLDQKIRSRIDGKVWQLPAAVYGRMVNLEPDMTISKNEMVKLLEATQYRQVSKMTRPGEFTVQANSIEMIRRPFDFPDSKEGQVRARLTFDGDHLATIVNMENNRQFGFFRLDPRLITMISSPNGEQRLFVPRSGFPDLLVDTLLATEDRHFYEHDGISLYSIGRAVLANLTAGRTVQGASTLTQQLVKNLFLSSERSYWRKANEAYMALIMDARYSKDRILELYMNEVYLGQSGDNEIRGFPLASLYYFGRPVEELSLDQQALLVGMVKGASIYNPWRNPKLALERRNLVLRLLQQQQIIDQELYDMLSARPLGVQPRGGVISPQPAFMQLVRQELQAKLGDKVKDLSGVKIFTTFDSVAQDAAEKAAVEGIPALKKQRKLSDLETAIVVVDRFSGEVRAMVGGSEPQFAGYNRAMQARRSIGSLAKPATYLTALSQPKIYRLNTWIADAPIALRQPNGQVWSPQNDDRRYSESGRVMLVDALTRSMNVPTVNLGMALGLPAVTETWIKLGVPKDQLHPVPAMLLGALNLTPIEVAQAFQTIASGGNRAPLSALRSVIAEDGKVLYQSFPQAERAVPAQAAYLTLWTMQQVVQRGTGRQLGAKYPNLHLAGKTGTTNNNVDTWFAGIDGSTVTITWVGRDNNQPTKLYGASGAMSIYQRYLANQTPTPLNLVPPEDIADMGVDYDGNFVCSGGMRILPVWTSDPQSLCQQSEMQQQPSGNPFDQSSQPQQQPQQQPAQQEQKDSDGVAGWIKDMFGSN
Procedure, shortened: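 Solubilized membranes from sonicated E. coli DC-0 were used. PBP binding was measured as inhibition of [14C]penicillin G binding to each PBP.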

Streptococcus pyogenes = experiment: In vivo activity in murine against Streptococcus pyogenes 4 infection after sc administration.; format: functional
Procedure, shortened: (§1)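 Mouse protection test in CD1 Swiss albino mice (18–20 g). Mice were infected intraperitoneally with 0.5 mL of a diluted bacterial suspension, then treated within 5 min with one 1.0 mL subcutaneous dose at the dorsal base of the neck. Doses ranged from 0.05 to 250 mg/kg, with six mice per group. ED50 was calculated by the Reed–Muench method.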

Enterobacter cloacae [2] = experiment: In vitro antibacterial activity against Enterobacter cloacae 5699; format: functional
Procedure, shortened: (§2)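 Serial 2-fold dilutions in the NCCLS broth microdilution method for aerobic nonfastidious organisms, with an 18-h incubation. The value is reported as the minimum inhibitory concentration (MIC).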

Enterobacter cloacae [3] = experiment: In vitro antibacterial activity against Enterobacter cloacae P99; format: functional; procedure, shortened: as §2
Serratia marcescens = experiment: In vivo activity in murine against Serratia marcescens SM infection after sc administration.; format: functional; procedure, shortened: as §1

MIC (Streptococcus pneumoniae): 0.5 µg/mL (≈ 0.597 µM) | Concentration [1]: 30 µg/mL | MIC (Enterobacter cloacae [2]): 0.25 µg/mL (≈ 0.299 µM) | MIC (Enterobacter cloacae [3]): 1 µg/mL (≈ 1.19 µM)
SMILES: CC(C)(O/N=C(\C(=O)N[C@@H]1C(=O)N2C(C(=O)[O-])=C(C[N+]3(C)CCN(c4c(F)cc5c(=O)c(C(=O)O)cn(CCF)c5c4F)CC3)CS[C@H]12)c1csc(N)n1)C(=O)O
ED50 (Streptococcus pyogenes): 54 mg/kg | ED50 (Serratia marcescens): 8 mg/kg
